According to ChEMBL document CHEMBL5696442, “Discovery of type II inhibitors of TGFβ-activated kinase 1 (TAK1) and mitogen-activated protein kinase kinase kinase kinase 2 (MAP4K2)” (J Med Chem, 2015):

How the values were obtained:
[1] = Volume of distribution at steady state in Swiss albino mouse at 1 mg/kg, iv measured upto 24 hrs by LC/MS/MS analysis; assay type: ADME, organism-based; details: in vivo
Method in brief: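 Blood was sampled at 0, 0.083, 0.25, 0.5, 1, 2, 4, 8, 12 and 24 h (three mice per point, K2EDTA). Plasma was precipitated with acetonitrile and quantified by LC/MS/MS (LLOQ 1.138 ng/mL).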

[2] = Oral bioavailability in Swiss albino mouse at 10 mg/kg measured upto 24 hrs by LC/MS/MS analysis; assay type: ADME, organism-based; details: in vivo
Method in brief: (§1)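 Blood was taken at 0, 0.25, 0.5, 1, 2, 4, 6, 8, 12 and 24 h from three mice per time point, into K2EDTA. Plasma was acetonitrile-precipitated and analyzed by LC/MS/MS (LLOQ 1.138 ng/mL).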

[3] = Cmax in Swiss albino mouse at 10 mg/kg, po measured upto 24 hrs by LC/MS/MS analysis; assay type: ADME, organism-based; details: in vivo
[4] = Cmax in Swiss albino mouse at 1 mg/kg, iv measured upto 24 hrs by LC/MS/MS analysis; assay type: ADME, organism-based; details: in vivo
Method in brief: (§2)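 Male Swiss albino mice. […] Blood was taken into K2EDTA from three mice per time point, from 0 to 24 h. Plasma was precipitated with acetonitrile and analysed by LC/MS/MS (LLOQ 1.138 ng/mL).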

[5] = molecular target: T1, Mitogen-activated protein kinase 14 (Homo sapiens, UniProt Q16539); test: Inhibition of p38 alpha (unknown origin) by KiNativ Profiling analysis
BaF3 [6] = test: Antiproliferative activity against parental mouse BaF3 cells assessed reduction in cell viability measured after 48 hrs by Celltiter-glo assay; assay type: functional, cell-based; details: BaF3, 48 h
[7] = molecular target: T2, Mitogen-activated protein kinase kinase kinase kinase 2 (Homo sapiens, UniProt Q12851); test: Inhibition of MAP4K2 (unknown origin) Lys1 labeling site by KiNativ Profiling analysis
T2 sequence (Q12851 whole entry): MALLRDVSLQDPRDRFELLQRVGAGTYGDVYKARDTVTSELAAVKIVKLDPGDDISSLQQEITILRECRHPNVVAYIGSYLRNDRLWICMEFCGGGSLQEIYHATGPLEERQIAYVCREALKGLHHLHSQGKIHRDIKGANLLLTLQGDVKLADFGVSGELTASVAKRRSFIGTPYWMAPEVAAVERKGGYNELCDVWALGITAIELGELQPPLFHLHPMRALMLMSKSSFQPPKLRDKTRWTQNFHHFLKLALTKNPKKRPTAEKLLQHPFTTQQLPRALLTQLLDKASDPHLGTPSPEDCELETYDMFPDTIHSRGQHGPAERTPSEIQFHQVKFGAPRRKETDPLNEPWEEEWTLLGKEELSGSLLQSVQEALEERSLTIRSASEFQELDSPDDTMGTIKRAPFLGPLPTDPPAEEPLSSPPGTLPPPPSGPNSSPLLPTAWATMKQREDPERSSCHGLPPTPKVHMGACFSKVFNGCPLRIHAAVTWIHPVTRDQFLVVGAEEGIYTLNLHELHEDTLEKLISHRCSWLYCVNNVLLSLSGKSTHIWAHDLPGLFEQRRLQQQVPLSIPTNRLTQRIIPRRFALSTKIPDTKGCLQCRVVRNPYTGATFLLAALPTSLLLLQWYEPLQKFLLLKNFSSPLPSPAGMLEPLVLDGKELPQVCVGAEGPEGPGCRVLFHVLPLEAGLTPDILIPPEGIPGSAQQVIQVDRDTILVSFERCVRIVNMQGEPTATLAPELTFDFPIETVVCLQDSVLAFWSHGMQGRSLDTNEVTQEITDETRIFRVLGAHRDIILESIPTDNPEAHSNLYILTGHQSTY

BaF3 [8] = test: Antiproliferative activity against parental mouse BaF3 cells harbouring Bcr/Abl assessed reduction in cell viability measured after 48 hrs by Celltiter-glo assay; assay type: functional, cell-based; details: BaF3, 48 h
Method in brief: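 Cells were grown with serial dilutions of compound for 48 h, and viability was read by CellTiter-Glo. IC50 was derived from the dose–response curve. Parental Ba/F3 cells were grown in the presence of interleukin 3. The BCR-ABL line is BCR-ABL-dependent Ba/F3.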

[9] = molecular target: T3, Mitogen-activated protein kinase kinase kinase 7 (Homo sapiens, UniProt O43318); test: Inhibition of TAK1 (unknown origin) Lys2 labeling site by KiNativ Profiling analysis
T3 sequence (O43318 whole entry): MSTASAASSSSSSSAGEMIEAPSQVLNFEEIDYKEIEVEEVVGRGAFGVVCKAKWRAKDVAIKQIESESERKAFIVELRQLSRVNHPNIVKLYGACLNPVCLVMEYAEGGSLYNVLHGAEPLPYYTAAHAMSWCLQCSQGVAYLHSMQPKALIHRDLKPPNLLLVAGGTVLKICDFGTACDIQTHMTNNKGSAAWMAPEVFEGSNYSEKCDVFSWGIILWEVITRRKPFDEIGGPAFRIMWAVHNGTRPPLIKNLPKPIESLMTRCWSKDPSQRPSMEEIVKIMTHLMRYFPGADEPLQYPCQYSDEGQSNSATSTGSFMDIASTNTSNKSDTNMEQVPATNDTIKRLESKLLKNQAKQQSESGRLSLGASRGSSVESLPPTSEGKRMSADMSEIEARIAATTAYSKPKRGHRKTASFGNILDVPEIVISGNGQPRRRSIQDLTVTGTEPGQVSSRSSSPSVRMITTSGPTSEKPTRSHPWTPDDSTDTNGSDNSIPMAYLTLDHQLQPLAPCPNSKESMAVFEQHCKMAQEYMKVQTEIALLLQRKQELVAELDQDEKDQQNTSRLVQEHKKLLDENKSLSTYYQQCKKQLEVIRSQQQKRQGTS

[10] = molecular target: T4, Mitogen-activated protein kinase kinase kinase 7 (Homo sapiens) (UniProt O43318); test: Inhibition of TAK1 Lys2 labeling site in human A-375 cells at 0.5 uM by KiNativ Profiling analysis relative to control; assay type: cell-based
T4 sequence (whole entry): T3 sequence (O43318 whole entry)

[11] = molecular target: T1, Mitogen-activated protein kinase 14; test: Inhibition of p38 alpha in human Huh-7 cell lysate at 1 uM by KiNativ Profiling analysis relative to control; assay type: subcellular
[12] = molecular target: T5, Tyrosine-protein kinase ABL1 (Homo sapiens, UniProt P00519); test: Inhibition of ABL ACT labeling site in human Huh-7 cell lysate at 1 uM by KiNativ Profiling analysis relative to control; assay type: subcellular
[13] = AUC last in Swiss albino mouse at 1 mg/kg, iv measured upto 24 hrs by LC/MS/MS analysis; assay type: ADME, organism-based; details: in vivo; method in brief: as §2
[14] = Half life in Swiss albino mouse at 1 mg/kg, iv measured upto 24 hrs by LC/MS/MS analysis; assay type: ADME, organism-based; details: in vivo; method in brief: as §2
[15] = molecular target: T6, Mitogen-activated protein kinase kinase kinase kinase 2 (Homo sapiens) (UniProt Q12851); test: Inhibition of MAP4K2 Lys1 labeling site in human A-375 cells at 0.5 uM by KiNativ Profiling analysis relative to control; assay type: cell-based
T6 sequence (whole entry): T2 sequence (Q12851 whole entry)

[16] = Tmax in Swiss albino mouse at 10 mg/kg, po measured upto 24 hrs by LC/MS/MS analysis; assay type: ADME, organism-based; details: in vivo; method in brief: as §1
[17] = AUC last in Swiss albino mouse at 10 mg/kg, po measured upto 24 hrs by LC/MS/MS analysis; assay type: ADME, organism-based; details: in vivo
[18] = molecular target: T5, Tyrosine-protein kinase ABL1; test: Inhibition of ABL Lys1 labeling site in human Huh-7 cell lysate at 1 uM by KiNativ Profiling analysis relative to control; assay type: subcellular
[19] = molecular target: T7, Tyrosine-protein kinase Fer (Homo sapiens, UniProt P16591); test: Inhibition of FER (unknown origin) ACT labeling site by KiNativ Profiling analysis
Target sequence in this assay (P16591 whole entry): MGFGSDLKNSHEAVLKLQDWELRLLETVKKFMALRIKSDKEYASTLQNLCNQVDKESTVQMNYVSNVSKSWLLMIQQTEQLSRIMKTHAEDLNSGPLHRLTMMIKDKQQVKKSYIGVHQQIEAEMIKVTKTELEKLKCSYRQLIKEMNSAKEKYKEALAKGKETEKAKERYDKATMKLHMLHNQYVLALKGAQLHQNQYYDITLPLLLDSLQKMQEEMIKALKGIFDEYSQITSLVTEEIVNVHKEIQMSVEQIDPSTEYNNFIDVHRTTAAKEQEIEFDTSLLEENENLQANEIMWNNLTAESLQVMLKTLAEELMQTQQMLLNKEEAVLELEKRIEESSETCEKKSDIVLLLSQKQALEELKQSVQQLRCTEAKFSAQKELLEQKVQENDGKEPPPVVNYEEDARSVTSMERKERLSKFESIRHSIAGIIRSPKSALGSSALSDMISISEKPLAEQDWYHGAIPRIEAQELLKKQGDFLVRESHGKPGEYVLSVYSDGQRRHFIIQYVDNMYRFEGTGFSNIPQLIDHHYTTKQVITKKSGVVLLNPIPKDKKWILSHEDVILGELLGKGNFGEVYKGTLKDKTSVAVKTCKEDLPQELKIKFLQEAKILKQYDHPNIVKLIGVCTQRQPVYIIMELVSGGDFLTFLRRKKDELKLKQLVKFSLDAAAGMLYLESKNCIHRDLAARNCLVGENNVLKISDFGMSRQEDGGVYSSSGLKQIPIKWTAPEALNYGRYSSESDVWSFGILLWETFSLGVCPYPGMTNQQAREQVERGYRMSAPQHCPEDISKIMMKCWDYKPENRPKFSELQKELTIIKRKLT

[20] = molecular target: T8, Tyrosine-protein kinase Fes/Fps (Homo sapiens, UniProt P07332); test: Inhibition of FES (unknown origin) by KiNativ Profiling analysis
[21] = molecular target: T8, Tyrosine-protein kinase Fes/Fps; test: Inhibition of FES Lys1 labeling site in human Huh-7 cell lysate at 1 uM by KiNativ Profiling analysis relative to control; assay type: subcellular
[22] = molecular target: T7, Tyrosine-protein kinase Fer; test: Inhibition of FER Lys1 labeling site in human Huh-7 cell lysate at 1 uM by KiNativ Profiling analysis relative to control; assay type: subcellular
Target sequence in this assay (P16591 whole entry, looked up): as the sequence (P16591 whole entry) above

T1 sequence (Q16539 whole entry): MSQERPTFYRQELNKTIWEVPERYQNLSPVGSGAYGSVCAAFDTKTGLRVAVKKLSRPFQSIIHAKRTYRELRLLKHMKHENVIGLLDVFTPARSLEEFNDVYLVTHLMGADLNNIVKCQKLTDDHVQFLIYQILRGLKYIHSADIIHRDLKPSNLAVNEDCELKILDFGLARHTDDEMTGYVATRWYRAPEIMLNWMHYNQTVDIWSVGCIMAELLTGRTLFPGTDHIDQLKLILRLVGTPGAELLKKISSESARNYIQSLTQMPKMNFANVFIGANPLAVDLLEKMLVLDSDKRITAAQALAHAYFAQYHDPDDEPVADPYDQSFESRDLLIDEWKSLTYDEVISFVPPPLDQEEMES
T8 sequence (P07332 whole entry): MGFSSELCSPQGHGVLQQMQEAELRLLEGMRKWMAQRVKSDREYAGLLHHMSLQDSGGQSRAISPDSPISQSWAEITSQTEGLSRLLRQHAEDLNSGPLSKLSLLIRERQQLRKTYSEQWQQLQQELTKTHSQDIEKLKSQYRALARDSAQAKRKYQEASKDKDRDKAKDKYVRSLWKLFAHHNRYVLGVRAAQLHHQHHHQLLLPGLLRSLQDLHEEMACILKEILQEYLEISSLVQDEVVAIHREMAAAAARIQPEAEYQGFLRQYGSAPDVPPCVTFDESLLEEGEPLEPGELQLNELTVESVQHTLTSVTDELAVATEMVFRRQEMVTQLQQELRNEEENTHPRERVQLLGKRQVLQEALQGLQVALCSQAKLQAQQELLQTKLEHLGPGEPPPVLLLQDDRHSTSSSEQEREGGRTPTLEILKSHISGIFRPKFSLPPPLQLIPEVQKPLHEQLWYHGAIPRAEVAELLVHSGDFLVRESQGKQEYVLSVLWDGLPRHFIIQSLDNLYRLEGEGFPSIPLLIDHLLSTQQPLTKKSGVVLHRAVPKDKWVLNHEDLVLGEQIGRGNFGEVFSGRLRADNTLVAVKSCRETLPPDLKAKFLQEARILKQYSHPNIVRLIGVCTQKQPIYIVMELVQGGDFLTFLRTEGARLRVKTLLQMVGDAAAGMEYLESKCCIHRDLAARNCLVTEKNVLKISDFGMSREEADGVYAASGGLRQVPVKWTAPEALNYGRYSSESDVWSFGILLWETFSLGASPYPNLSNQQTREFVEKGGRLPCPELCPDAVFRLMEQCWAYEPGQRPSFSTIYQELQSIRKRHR
T5 sequence (P00519 whole entry): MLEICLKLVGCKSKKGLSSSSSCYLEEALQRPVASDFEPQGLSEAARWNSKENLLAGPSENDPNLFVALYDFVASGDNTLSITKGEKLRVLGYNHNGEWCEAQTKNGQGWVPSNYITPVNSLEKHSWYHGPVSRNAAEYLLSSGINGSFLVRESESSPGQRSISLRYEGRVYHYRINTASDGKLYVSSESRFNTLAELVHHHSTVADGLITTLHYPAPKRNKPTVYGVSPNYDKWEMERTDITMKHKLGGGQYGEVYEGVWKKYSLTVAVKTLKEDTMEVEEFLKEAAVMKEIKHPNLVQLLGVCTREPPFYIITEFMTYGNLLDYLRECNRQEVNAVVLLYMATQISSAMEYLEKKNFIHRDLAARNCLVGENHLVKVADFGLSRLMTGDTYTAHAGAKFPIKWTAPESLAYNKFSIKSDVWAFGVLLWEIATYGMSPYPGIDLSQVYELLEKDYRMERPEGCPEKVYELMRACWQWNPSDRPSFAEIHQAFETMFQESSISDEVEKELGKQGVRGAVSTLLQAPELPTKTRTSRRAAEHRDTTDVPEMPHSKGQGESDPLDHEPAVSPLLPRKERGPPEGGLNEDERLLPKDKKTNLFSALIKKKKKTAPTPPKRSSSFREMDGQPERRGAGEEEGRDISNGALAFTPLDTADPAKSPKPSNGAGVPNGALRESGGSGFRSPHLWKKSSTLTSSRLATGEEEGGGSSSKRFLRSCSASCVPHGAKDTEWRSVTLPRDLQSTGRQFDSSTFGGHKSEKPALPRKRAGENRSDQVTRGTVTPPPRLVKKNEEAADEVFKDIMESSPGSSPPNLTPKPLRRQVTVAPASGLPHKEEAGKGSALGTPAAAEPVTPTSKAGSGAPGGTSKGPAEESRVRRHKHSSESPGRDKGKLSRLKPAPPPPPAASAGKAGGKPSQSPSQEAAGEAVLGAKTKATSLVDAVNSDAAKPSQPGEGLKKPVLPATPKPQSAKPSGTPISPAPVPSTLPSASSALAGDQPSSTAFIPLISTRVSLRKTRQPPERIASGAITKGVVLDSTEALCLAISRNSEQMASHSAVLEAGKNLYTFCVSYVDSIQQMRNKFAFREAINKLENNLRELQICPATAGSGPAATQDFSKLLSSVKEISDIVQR

IC50 [5] [nM] | IC50 [7] [nM] | IC50 [9] [nM] | inhibition [10] [%] | inhibition [11] [%] | inhibition [12] [%] | inhibition [15] [%] | inhibition [18] [%] | IC50 [19] [nM] | IC50 [20] [nM] | inhibition [21] [%] | inhibition [22] [%] | Structure (SMILES) | IC50 (BaF3 [6]) [nM] | IC50 (BaF3 [8]) [nM] | also measured
130 | 19.8 | 44.9 | 77.7 | 85.2 | 74.2 | > 86 |  |  |  |  |  | CCN1CCN(Cc2ccc(NC(=O)c3ccc(C)c(Oc4ncnc5[nH]ccc45)c3)cc2C(F)(F)F)CC1 | 8160 | 55 | Vdss [1]: 9.5 L/kg; F [2]: 21.8%; Cmax [3]: 134 ng/mL; Cmax [4]: 230.9 ng/mL; AUClast [13]: 236.6 ng·h/mL; t1/2 [14]: 2.33 h; Tmax [16]: 2 h; AUClast [17]: 516.2 ng·h/mL
250 |  |  | 78.5 | 98.6 | 74.1 | 91.3 | 58.4 | 577 | 252 | 78.5 | 75.8 | CCN1CCN(Cc2ccc(NC(=O)c3ccc(C)c(Oc4cc(NC)ncn4)c3)cc2C(F)(F)F)CC1 | > 10000 | 46 | 
 | 30.5 | 129 | 83.7 |  | 80.6 | 93.2 | 78.8 | 36.1 | 50.8 | 94.7 | 92.9 | CCN1CCN(Cc2ccc(NC(=O)c3ccc(C)c(Oc4ncnc5cc(OC)c(OC)cc45)c3)cc2C(F)(F)F)CC1 | > 10000 | 92 | 
